Results of several laboratories.
Protocols differ between the studies behind these lines.
Target: Serine/threonine-protein kinase TAO1 (TAOK1, Homo sapiens, UniProt Q7L7X3)
One construct used (Q7L7X3 1-1001): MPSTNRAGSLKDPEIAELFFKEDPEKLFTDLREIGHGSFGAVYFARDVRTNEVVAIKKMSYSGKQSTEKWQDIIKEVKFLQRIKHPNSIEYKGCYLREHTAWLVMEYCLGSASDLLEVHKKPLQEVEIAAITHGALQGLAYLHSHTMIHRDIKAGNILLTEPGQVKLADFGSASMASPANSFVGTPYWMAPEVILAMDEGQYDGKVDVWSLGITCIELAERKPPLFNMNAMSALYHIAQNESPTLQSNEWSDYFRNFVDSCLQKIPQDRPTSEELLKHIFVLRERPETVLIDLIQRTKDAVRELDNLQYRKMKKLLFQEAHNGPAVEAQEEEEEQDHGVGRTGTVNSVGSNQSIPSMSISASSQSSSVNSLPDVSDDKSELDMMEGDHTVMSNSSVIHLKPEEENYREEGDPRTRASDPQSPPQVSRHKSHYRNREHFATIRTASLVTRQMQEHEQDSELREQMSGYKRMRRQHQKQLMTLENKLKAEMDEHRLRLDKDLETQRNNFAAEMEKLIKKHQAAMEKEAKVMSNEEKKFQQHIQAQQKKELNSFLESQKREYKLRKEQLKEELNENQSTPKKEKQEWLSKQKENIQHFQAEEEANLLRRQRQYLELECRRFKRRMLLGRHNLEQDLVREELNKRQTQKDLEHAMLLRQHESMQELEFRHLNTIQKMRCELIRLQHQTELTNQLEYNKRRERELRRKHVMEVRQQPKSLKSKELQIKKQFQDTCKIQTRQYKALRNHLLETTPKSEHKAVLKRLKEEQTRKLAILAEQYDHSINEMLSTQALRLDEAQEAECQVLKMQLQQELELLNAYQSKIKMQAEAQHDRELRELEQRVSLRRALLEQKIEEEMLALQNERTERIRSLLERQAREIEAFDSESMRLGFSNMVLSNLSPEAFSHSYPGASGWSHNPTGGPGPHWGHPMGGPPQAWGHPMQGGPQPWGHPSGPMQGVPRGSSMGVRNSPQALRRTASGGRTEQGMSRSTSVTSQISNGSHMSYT

| Structure (SMILES) | test | setting | endpoint | value |
| --- | --- | --- | --- | --- |
| N#CCCc1ccc2c(c1)-c1[nH]c3ccc([N+](=O)[O-])cc3c1CC(=O)N2 | cell-free assay | 0.5 µM | remaining signal | 73.1% |
| Cc1sc(C(=O)NC2COC2)cc1-n1cc(NC(=O)Nc2c(F)cccc2Cl)cn1 | enzyme activity, inhibitor | 10 µM | remaining activity | 108% |
| Cc1ccc(C(=O)NCc2ccsc2)cc1C#Cc1cn(C(C)C)c2ncnc(N)c12 | enzyme activity, inhibitor | 1 µM | activity vs control | 48% |
| CCN(CC)CCNC(=O)c1c(C)[nH]c(/C=C2\C(=O)Nc3ccc(F)cc32)c1C | cell-free assay | 0.5 µM | remaining signal | 71.5% |
| O=C(Nc1cnn(-c2csc(C(=O)NC3COC3)c2)c1)Nc1ccccc1Cl | enzyme activity, inhibitor | 5 µM | remaining activity | 122% |
| COc1cc(Nc2cnc(C#N)c(O[C@H](C)CN(C)C)n2)ncc1-c1cnn(C)c1 | enzyme activity, inhibitor, radiometric | 10 µM | remaining activity | 75% |
| Cn1c(=O)n(-c2ccc(C(C)(C)C#N)cc2)c2c3cc(-c4cnc5ccccc5c4)ccc3ncc21 | enzyme activity, inhibitor | 10 µM | remaining activity | 81% |
| Nc1nc(Nc2ccc(S(N)(=O)=O)cc2)sc1C(=O)c1ccccc1[N+](=O)[O-] | enzyme activity, inhibitor | 0.1 µM | inhibition | 60 to 66% |
| CN(C)C(=O)Cn1cc(-c2nc(C3(c4ccc(-c5cnc(N)nc5)cc4)CC3)no2)cn1 | cell-free assay, competition with immobilised ligand | 1 µM | remaining binding | 86% |
| Cc1cnc(NC2CCOCC2)nc1-n1cnc(C(=O)NC(CN)c2cc(F)cc(Cl)c2)c1 (stereo not drawn) | enzyme activity, inhibitor, radiometric | 1 µM | remaining activity | 67% |
| Cc1cc(C)c(-n2ccn3nc(-c4cccnc4)cc23)cc1NC(=O)c1cc(C#N)cc(S(F)(F)(F)(F)F)c1 | cell-free assay, competition with immobilised ligand | 0.1 µM | remaining binding | 45.2% |
| CC(C)(O)[C@H]1CC[C@H](Nc2ccc3ncc(-c4cccc(C(F)(F)F)c4)n3n2)CC1 | enzyme activity, inhibitor | 1 µM | remaining activity | 82.6% |
| Cc1nc(C2CCN(C(=O)c3ccc(OC(F)(F)F)cc3N)CC2)c2ncc(N3CCN(C)CC3)cc2n1 | cell-free assay, competition with immobilised ligand | 1 µM | remaining binding | 100% |
| Cc1cc(NC(=O)c2cccc3cc(-c4cccc5[nH]nc(N)c45)ccc23)ccc1F | enzyme activity, inhibitor | 0.1 µM | activity vs control | 103% |
| Cc1ccc(C(=O)Nc2ccc(CN3CCN(C)CC3)c(C(F)(F)F)c2)cc1C#Cc1cnc2cccnn12 | enzyme activity, inhibitor | 23.5 nM | remaining activity | 67% |
| COc1ccc2cc(OCC3(C(=O)O)CN(C(=O)c4ccc(F)cc4)C3)ccc2c1 | cell-free assay, competition with immobilised ligand | 1 µM | remaining binding | 100% |
| CCCOc1ccc(OC)c(F)c1C(=O)c1ccc(C(=O)N[C@@H]2CNC[C@H]2NC(=O)c2ccc3[nH]ncc3c2)cc1 | enzyme activity, inhibitor | 10 µM | remaining activity | 74% |
| C[C@H](c1ccnc(Nc2nc3ccc(-c4cc(N(C)C)ncn4)cc3[nH]2)c1)N1CCN(C(=O)CC(F)(F)F)CC1 | cell-free assay, competition with immobilised ligand | 0.1 µM | remaining binding | 100% |
| FC(F)(F)Oc1cccc(-c2cnc3ccc(-c4ccncc4)nn23)c1 | enzyme activity, inhibitor, radiometric | 1 µM | activity vs control | 83% |
| O=C1Nc2ccc(Cl)cc2C1=Cc1cc(Cl)c(O)c(Cl)c1 | cell-free assay | 0.5 µM | remaining signal | 71.6% |
| O=C(Nc1cccnn1)N1CC(C/C=C/c2cncc(Oc3ccc(C(F)(F)F)cn3)n2)C1 | cell-free assay, competition with immobilised ligand | 1 µM | remaining binding | 91% |
